# Results of several laboratories.
# Lines come from different studies, so protocols differ.
# Target: Ephrin type-A receptor 2 (EPHA2, Homo sapiens, UniProt P29317)
Compound,assay,setting,remaining binding
CC1CCCN1c1nccc(-c2cnn3ncccc23)n1 (centres unmarked),binding,1 µM,99%
FC(F)(F)Oc1cccc(-c2cnc3ccc(-c4ccncc4)nn23)c1,"cell-free assay, competition with immobilised ligand",5 µM,80%
COc1cnc(Nc2cccc(S(N)(=O)=O)c2)nc1N1CCN(c2ccccc2)CC1,"binding, competition with immobilised ligand",1 µM,100%
C[C@H](c1ccnc(Nc2nc3ccc(-c4cc(N(C)C)ncn4)cc3[nH]2)c1)N1CCN(C(=O)CC(F)(F)F)CC1,"cell-free assay, competition with immobilised ligand",0.1 µM,100%
Cc1cnc(Nc2ccc(C(=O)N3CCC(N4CCCC4)CC3)cc2)nc1-c1cc2ccccc2s1,"binding, competition with immobilised ligand",1 µM,26%
Cn1nc(C(=O)NCc2ccc(C(=O)O)cc2)cc1-c1ccc2[nH]ccc2c1,"cell-free assay, competition with immobilised ligand",0.1 µM,95%
CCN1CCN(Cc2ccc(C(=O)Nc3ccc(C)c(Oc4ccc5c(c4)CC(=O)N5)c3)cc2C(F)(F)F)CC1,"binding, competition with immobilised ligand",1 µM,73%
c1cncc(-c2cccc(Nc3nccc(NC4CCCCC4)n3)c2)c1,"binding, competition with immobilised ligand",10 µM,83%
O=C(NCC1CCOCC1)c1n[nH]cc1NC(=O)c1c(F)cccc1F,"binding, competition with immobilised ligand",1 µM,100%
O=C(NCc1ncc(C(F)(F)F)cc1Cl)c1ccc2c(c1)C1(CCS(=O)(=O)CC1)[C@@H](C1CC1)N2S(=O)(=O)c1ccc(F)cc1,"cell-free assay, competition with immobilised ligand",1 µM,84%
F[C@@H]1CCN(c2nccc(-c3cnn4ncccc34)n2)C1,binding,1 µM,100%
O=C(c1ccc(Nc2ncc(Cl)c(-c3ccc(Cl)s3)n2)cc1)N1CCC(N2CCCC2)CC1,"binding, competition with immobilised ligand",1 µM,100%
C[C@@H]1CN(c2ccc3ncc(-c4ccc5[nH]nc(C6CC6)c5c4)n3n2)C[C@H](C)O1,"binding, competition with immobilised ligand",50 nM,86%
c1cnn2ncc(-c3ccnc(N4CCC45COC5)n3)c2c1,binding,1 µM,94%
C[C@H](c1ccc(F)cc1)N(Cc1cccc(C(=O)O)c1)C(=O)c1cnc2ccccc2c1,"cell-free assay, competition with immobilised ligand",1 µM,100%
C[C@@H]1CCN(c2nccc(-c3cnn4ncccc34)n2)C1,binding,1 µM,93%
C[C@@H](c1ccc(-n2cnc3c(N)ncnc32)cc1)N1CCc2nn(C)c(Cc3ccccc3)c2C1=O,"binding, competition with immobilised ligand",0.1 µM,100%
Cc1cnn2ncc(-c3ccnc(N(C)C)n3)c2c1,binding,1 µM,95%
CN(C)C(=O)Cn1cc(-c2nc([C@@](C)(c3ccc(-c4cnc(N)nc4)cc3)C3CC3)no2)cn1,"cell-free assay, competition with immobilised ligand",1 µM,100%
N[C@H]1CCN(c2nccc(-c3cnn4ncccc34)n2)C1,binding,1 µM,87%
Cc1noc([C@H]2C[C@@H](c3ccc(C(F)(F)F)cc3)CN(C(=O)N3CCS(=O)(=O)C3)C2)n1,"cell-free assay, competition with immobilised ligand",1 µM,100%
O=C(c1ccc(Nc2ncc(Cl)c(-c3cc4ccccc4s3)n2)cc1)N1CCC(N2CCCC2)CC1,"binding, competition with immobilised ligand",1 µM,60%
CCOCCn1cc(C(=O)Nc2ccc(-n3nc(-c4cccnc4)cc3C(F)(F)F)cn2)ccc1=O,"cell-free assay, competition with immobilised ligand",1 µM,93%
COc1ncc2cc3ccccc3nc2c1C#N,"cell-free assay, competition with immobilised ligand",5 µM,96%
Nc1cnc(N2CCc3cc(S(=O)(=O)Nc4c(F)cc(Cl)cc4F)cc(N4CCCC4=O)c32)nc1,"cell-free assay, competition with immobilised ligand",1 µM,100%
CN(C)c1ncc(F)c(-c2cnn3ncccc23)n1,binding,1 µM,80%
